Assay [1] has as its system MT4. In words: Inhibitory index for OKT4A mAb binding inhibition in MT-4 cells was determined at a concentration of 4 ug/ml. Type of assay: functional, Homo sapiens. The procedure, abridged: (§1)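 MT-4 cells, 200 000 in 100 µL PBS, exposed to compound for 10–20 s at 20 °C, stained with anti-OKT4A-FITC for 20 min at 4 °C, washed, formaldehyde-fixed and read by flow cytometry. Index = 1 − (MF with compound − MF IgG-FITC control)/(MF OKT4A only − MF IgG-FITC control), from mean fluorescence intensity.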

Assay [2] in a line: Compound was tested for percent of OKT4A positive cells stained with normal mouse IgG-FITC at a concentration of 0.16 ug/ml. It counts as functional. The method in brief: (§2)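 MT-4 cells, 200 000 in 100 µL PBS, exposed to compound for 10–20 s at 20 °C, then stained with anti-OKT4A-FITC for 20 min at 4 °C. Cells washed, fixed in 0.37% formaldehyde and analysed by cytofluorometry. Positive cells are those brighter than control cells stained with normal mouse IgG-FITC, which monitors nonspecific labelling.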

For assay [3], the system named is MT4. Description: Inhibitory index for OKT4A mAb binding inhibition in MT-4 cells was determined at a concentration of 100 ug/ml. It counts as functional, Homo sapiens. The procedure, abridged:
as §1

Assay [4] deals with MT4. In words: Inhibitory index for OKT4A mAb binding inhibition in MT-4 cells was determined at a concentration of 0.8 ug/ml. Type of assay: functional, Homo sapiens. The method in brief:
as §1

For assay [5], the system named is HuT78. In words: Compound was tested for reduce the number of gaint cells in HIV-1 infected HUT-78 cells cocultured with MOLT -4 cells. It counts as functional, cell-based, Homo sapiens. The method in brief:
(§3)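 HUT-78 cells persistently infected with HIV-1 or HIV-2 cocultured with uninfected MOLT-4 (CD4+) cells alongside compound. Syncytium formation and bystander-cell destruction assessed by flow cytometry. IC50 taken as the concentration cutting giant-cell number by 50%.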

Assay [6] deals with MT4. In words: Inhibitory concentration for cell viability in mock-infected MT-4 cells. It counts as functional, cell-based. Particulars: Homo sapiens. The procedure, abridged:
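MT-4 cells mock-infected and cultured with compound. Viability measured by MTT tetrazolium colorimetric read-out. Value is the 50% cytotoxic concentration. MT-4 data are means of at least three experiments.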

Assay [7] concerns MT4. Description: Inhibitory index for OKT4A mAb binding inhibition in MT-4 cells was determined at a concentration of 0.16 ug/ml. Type of assay: functional, Homo sapiens. The procedure, abridged: as §1
Assay [8] in a line: Compound was tested for percent of OKT4A positive cells stained with normal mouse IgG-FITC at a concentration of 4 ug/mL. Type of assay: functional. The method in brief: as §2
Assay [9] deals with MT4. In words: Inhibitory concentration for cytopathicity of HIV-2 (LAV-2ROD) in MT-4 cells. Type of assay: functional, cell-based, Homo sapiens. The procedure, abridged:
(§4)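 MT-4 cells infected with HIV-1 (HTLV-IIIB) or HIV-2 (LAV-2ROD) at 100–500-fold the dose infecting 50% of cells, then cultured with compound. Protection from cytopathicity gives the IC50 (50% inhibitory concentration). Means of at least three experiments.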
On the technique in general: Damage to the host cells serves as the signal in cytopathic effect assays.

Assay [10] in a line: Compound was tested for percent of OKT4A positive cells stained with normal mouse IgG-FITC at a concentration of 100 ug/ml. Type of assay: functional. The method in brief: as §2
A further assay deals with CCRF-CEM. In words: Inhibitory concentration for cytopathicity of HIV-1 (HTLV-111B) in CEM cells. Type of assay: functional, cell-based, Homo sapiens. The procedure, abridged: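 CEM cells infected with HIV-1 (HTLV-IIIB) and cultured with compound. Protection from cytopathicity measured by XTT tetrazolium viability assay. IC50 is the concentration giving 50% inhibition. Means of two to four experiments.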

A short description of assay [11]: Compound was tested for percent of OKT4A positive cells stained with normal mouse IgG-FITC at a concentration of 20 ug/ml. It counts as functional. The procedure, abridged: as §2
The subject of assay [12] is HuT78. In words: Compound was tested for reduce the number of gaint cells in HIV-2 infected HUT-78 cells cocultured with MOLT -4 cells. It counts as functional, cell-based, Homo sapiens. The method in brief:
as §3

A further assay deals with MT-4 (human). In words: Inhibitory index of HIV-1 binding to MT-4 cells was determined at a concentration of 25 ug/mL.
Assay [13] can be described thus: Compound was tested for percent of OKT4A positive cells stained with normal mouse IgG-FITC at a concentration of 0.8 ug/ml. It counts as functional. The method in brief:
as §2

Assay [14] concerns MT4. In words: Inhibitory index for OKT4A mAb binding inhibition in MT-4 cells was determined at a concentration of 20 ug/ml. It counts as functional, Homo sapiens. The procedure, abridged:
as §1

Assay [15] concerns MT4. In words: Inhibitory concentration for cytopathicity of HIV-1 (HTLV-111B) in MT-4 cells. Type of assay: functional, cell-based, Homo sapiens. The procedure, abridged:
as §4

Converted amounts (≈) assume the structure as drawn. “And” between values parts separate entries of the source, which are not always exact repeats. Equal entries are not always repeated.

The text below walks through data of ChEMBL document CHEMBL1125813, “Preparation and anti-HIV activities of aurintricarboxylic acid fractions and analogues: direct correlation of antiviral potency with molecular weight” (J Med Chem, 1991).

For orientation: IC50 means the point on the concentration scale where inhibition reaches its midpoint.

For the compound `O=C(O)C1=CC(=C(c2ccc(O)c(C(=O)O)c2)c2ccc(O)c(C(=O)O)c2)C=CC1=O` [AURINTRICARBOXYLIC ACID], the Activity is reported as 0.91 with MT4 [1]; 99.5 in [2]; 0.97 in the assay with MT4 [3]; 0.26 in the assay with MT4 [4]; 0 with MT4 [7]; 9.2 in assay [8]. For the same compound, the Activity in assay [10] was found to be 2.7; in assay [11] it was 1.8; in assay [13], 99.2; in the assay on MT4 [14], 0.98. The IC50 in the assay on HuT78 [5] worked out at 4 µg/mL (≈ 9.47 µM); with MT4 [6], 280 µg/mL (≈ 663 µM); in the assay with MT4 [9] (Homo sapiens, MT4, read-out: IC50) it was 0.85 µg/mL (≈ 2.01 µM); in the assay with MT4 [9] (mt4), 1.3 µg/mL (≈ 3.08 µM); in the assay with CCRF-CEM (Homo sapiens, CCRF-CEM, read-out: IC50) it was 2.1 µg/mL (≈ 4.97 µM); with CCRF-CEM (ccrf-cem), 1.2 µg/mL (≈ 2.84 µM). Moreover, the IC50 with HuT78 [12] (Homo sapiens, HuT78, read-out: IC50) is 4 µg/mL (≈ 9.47 µM); in the assay with HuT78 [12] (hut78), 4 µg/mL (≈ 9.47 µM); with MT4 [15], 1.1 µg/mL and 0.5 µg/mL. For the same compound, the Inhibitory index in the assay on MT-4 (human) amounted to 0.99.
